Tests used:
[1] = Oral bioavailability in dog at 1 mg/kg; assay type: ADME, organism-based, Canis lupus familiaris; conditions: in vivo
[2] = Oral bioavailability in rat at 1 mg/kg; assay type: ADME, organism-based; conditions: in vivo
How it was run: (§1)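 Rats (n = 3) given 0.5 mg/kg intravenously and 1.0 mg/kg orally; values reported as mean ± spread over 3 animals.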

[3] = Volume of distribution at steady state in dog at 0.2 mg/kg, iv and 1 mg/kg, po; assay type: ADME, organism-based, Canis lupus familiaris; conditions: in vivo, read-out: Vdss
[4] = Clearance in rat at 0.5 mg/kg, iv and 1 mg/kg, po; assay type: ADME, organism-based; conditions: in vivo; how it was run: as §1
[5] = Half life in rat at 0.5 mg/kg, iv and 1 mg/kg, po; assay type: ADME, organism-based; conditions: in vivo; how it was run: as §1
[6] = Volume of distribution at steady state in rat at 0.5 mg/kg, iv and 1 mg/kg, po; assay type: ADME, organism-based; conditions: in vivo, read-out: Vdss; how it was run: as §1
[7] = Half life in dog at 0.2 mg/kg, iv and 1 mg/kg, po; assay type: ADME, organism-based, Canis lupus familiaris; conditions: in vivo
[8] = Clearance in dog at 0.2 mg/kg, iv and 1 mg/kg, po; assay type: ADME, organism-based, Canis lupus familiaris; conditions: in vivo
[9] = Clearance in dog at 0.2 mg/kg, iv; assay type: ADME, organism-based, Canis lupus familiaris; design: dose 0.2 mg/kg, route intravenous; conditions: in vivo
[10] = Half life in dog at 0.2 mg/kg, iv; assay type: ADME, organism-based, Canis lupus familiaris; design: dose 0.2 mg/kg, route intravenous; conditions: in vivo
[11] = Volume of distribution at steady state in dog at 0.2 mg/kg, iv; assay type: ADME, organism-based, Canis lupus familiaris; design: dose 0.2 mg/kg, route intravenous; conditions: in vivo, read-out: Vdss

CCOc1cc([C@@H](Nc2ccc3c(N)nccc3c2)C(=O)NS(=O)(=O)c2ccccc2)ccc1OC(C)C
bioavailability [1]: 3.5%
bioavailability [2]: < 1%

CCOc1ccc(F)c([C@@H](Nc2ccc3c(N)nccc3c2)C(=O)N2CCC[C@@H]2c2cc(NC(=O)OC)ccc2S(=O)(=O)C(C)C)c1
Vd [3]: 4.2 L/kg
clearance [4]: 26 mL/min/kg
bioavailability [1]: 45%
bioavailability [2]: 7.9%
half-life [5]: 4.9 h
Vd [6]: 5.6 L/kg
half-life [7]: 2.2 h
clearance [8]: 41 mL/min/kg

CCOc1cc([C@@H](Nc2ccc3c(N)nccc3c2)C(=O)NCc2ccccc2)ccc1OC(C)C
bioavailability [1]: 45%
bioavailability [2]: 31%

CCS(=O)(=O)c1ccccc1[C@H]1[C@@H](C(=O)O)CCN1C(=O)[C@H](Nc1ccc2c(N)nccc2c1)c1ccc(F)c(OC)c1
clearance [9]: 14 mL/min/kg
half-life [10]: 1.1 h
Vd [11]: 0.65 L/kg
